Consider one molecule from ChEMBL document CHEMBL4130626, “α-Arylidene Diacylglycerol-Lactones (DAG-Lactones) as Selective Ras Guanine-Releasing Protein 3 (RasGRP3) Ligands” (J Med Chem, 2018).

pEC50, pKi: −log10 of the molar value. Calls of active or inactive are those of the source. The rule behind the calls is not given here.

In assay [1] the target is T1, Protein kinase C epsilon type (Homo sapiens, UniProt Q02156).
T1 sequence (Q02156 whole entry): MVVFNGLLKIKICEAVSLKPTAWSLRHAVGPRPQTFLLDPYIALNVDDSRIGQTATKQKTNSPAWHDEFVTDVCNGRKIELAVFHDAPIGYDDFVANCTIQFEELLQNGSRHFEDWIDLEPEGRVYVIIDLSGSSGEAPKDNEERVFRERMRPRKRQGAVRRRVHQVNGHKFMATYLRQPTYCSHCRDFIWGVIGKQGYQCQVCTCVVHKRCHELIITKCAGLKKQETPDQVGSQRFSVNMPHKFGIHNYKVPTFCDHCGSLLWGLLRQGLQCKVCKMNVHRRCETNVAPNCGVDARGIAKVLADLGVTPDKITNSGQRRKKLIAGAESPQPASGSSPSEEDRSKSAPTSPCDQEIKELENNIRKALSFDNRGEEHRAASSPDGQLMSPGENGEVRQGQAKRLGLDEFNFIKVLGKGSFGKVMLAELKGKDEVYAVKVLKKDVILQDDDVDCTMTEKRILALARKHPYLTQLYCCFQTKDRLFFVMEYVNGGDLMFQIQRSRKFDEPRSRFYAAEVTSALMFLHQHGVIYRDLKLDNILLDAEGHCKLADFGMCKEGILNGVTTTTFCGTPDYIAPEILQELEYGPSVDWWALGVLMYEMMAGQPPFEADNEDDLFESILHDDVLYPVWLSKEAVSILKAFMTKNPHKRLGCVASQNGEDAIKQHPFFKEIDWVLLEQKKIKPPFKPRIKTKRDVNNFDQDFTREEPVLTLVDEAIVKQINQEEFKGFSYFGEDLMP
The assay can be described thus: Displacement of [3H]PDBu from full length recombinant human PKCepsilon expressed in baculovirus expression system after 5 mins by scintillation counting. A digest of the protocol: (§1)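 Competition of [3H]PDBu binding by polyethylene glycol precipitation, with 100 µg/ml phosphatidylserine and ≤0.003% Triton X-100, 5 min at 37 °C. Proteins: full-length purified human PKCα, PKCε; full-length RasGRP1; MBP-RasGRP3 from E. coli BL21(DE3) induced with 0.3 mM IPTG 6 h at room temperature. Ki mean ± SEM of ≥2 experiments, triplicate points.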

Assay [2] addresses T2, RAS guanyl-releasing protein 1 (Homo sapiens) (UniProt O95267).
T2 sequence (whole entry): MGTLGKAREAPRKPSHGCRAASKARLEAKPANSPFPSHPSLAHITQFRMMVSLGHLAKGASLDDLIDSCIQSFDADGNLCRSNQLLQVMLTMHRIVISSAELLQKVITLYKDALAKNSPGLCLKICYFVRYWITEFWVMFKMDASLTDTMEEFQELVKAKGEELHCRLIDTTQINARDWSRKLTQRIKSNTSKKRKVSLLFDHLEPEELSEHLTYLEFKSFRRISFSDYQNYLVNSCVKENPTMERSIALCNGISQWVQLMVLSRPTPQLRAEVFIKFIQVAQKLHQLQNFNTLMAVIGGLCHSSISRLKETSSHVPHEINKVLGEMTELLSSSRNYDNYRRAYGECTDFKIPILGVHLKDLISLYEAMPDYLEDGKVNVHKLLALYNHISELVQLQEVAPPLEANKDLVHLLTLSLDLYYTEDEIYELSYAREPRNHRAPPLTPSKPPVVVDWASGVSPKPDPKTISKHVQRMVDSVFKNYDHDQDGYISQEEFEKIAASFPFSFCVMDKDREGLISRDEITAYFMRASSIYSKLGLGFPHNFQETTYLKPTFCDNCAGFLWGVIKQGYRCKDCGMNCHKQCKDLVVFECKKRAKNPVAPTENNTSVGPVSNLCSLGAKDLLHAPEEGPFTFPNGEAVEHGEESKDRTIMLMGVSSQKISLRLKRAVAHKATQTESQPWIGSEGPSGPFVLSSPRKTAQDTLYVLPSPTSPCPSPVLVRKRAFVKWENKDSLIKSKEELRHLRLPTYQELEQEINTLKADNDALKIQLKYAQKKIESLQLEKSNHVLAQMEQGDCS
The assay can be described thus: Displacement of [3H]PDBu from full length MBP-tagged human RasGRP1 expressed in Escherichia coli BL21 (DE3) after 5 mins in presence of phosphatidylserine by scintillation counting. A digest of the protocol: as §1
(In general: Displacement assays read how much labelled ligand stays bound in the presence of the test substance.)

Assay [3] concerns the target T3, Ras guanyl-releasing protein 3 (Homo sapiens, UniProt Q8IV61).
T3 sequence (Q8IV61 whole entry): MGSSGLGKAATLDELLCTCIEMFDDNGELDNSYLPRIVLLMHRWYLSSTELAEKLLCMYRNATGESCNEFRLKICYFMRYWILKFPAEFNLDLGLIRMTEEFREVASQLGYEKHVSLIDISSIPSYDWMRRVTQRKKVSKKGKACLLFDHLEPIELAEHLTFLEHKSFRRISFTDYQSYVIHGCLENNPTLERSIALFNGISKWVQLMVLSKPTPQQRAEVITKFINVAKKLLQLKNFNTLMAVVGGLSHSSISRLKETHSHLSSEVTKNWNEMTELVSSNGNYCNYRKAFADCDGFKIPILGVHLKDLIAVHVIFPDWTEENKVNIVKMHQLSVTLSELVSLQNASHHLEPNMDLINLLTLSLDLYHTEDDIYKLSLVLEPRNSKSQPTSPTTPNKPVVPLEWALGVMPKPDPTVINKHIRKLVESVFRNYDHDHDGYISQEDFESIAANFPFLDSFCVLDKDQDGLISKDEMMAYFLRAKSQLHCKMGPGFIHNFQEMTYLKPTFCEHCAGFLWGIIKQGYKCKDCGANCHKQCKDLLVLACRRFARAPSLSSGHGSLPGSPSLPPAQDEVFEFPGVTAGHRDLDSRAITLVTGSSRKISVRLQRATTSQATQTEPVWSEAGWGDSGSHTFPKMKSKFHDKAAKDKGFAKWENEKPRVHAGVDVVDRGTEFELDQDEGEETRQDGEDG
The assay can be described thus: Activation of RasGRP3 in human Ramos cells after 30 mins by immunoblot method. The class given is cell-based. The method, boiled down:
(§2)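 Cells expressing GFP-RasGRP1/3 (HEK293 or LNCaP, 48 h after plating, transfected; expression checked by fluorescence 24-48 h later) or Ramos with endogenous RasGRP3 treated with half-log increasing concentrations (max 10 µM), 1000 nM PMA or DMSO, 37 °C, 30 min, 5% CO2. RasGTP by Raf1 RBD bead pulldown and anti-Pan-Ras immunoblot; pERK by western blot. Band intensities normalized to 1000 nM PMA; EC50 from n = 3.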
In general terms: In western blotting, separated proteins are transferred to a membrane and probed.

The target in assay [4] is T3, Ras guanyl-releasing protein 3. The assay can be described thus: Activation of RasGRP3 in human Ramos cells assessed as ERK1/2 phosphorylation after 30 mins by immunoblot method. It counts as cell-based. A digest of the protocol:
as §2

The species named for assay [5] is Homo sapiens. As to the kind of experiment: Selectivity ratio of EC50 for PKCdelta (unknown origin) expressed in HEK293 cells harboring GFP-tagged RasGRP3 to EC50 for GFP-tagged RasGRP3 (unknown origin) expressed in HEK293 cells. It counts as cell-based. The method, boiled down:
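One EC50 comes from PKCδ S299 phosphorylation on immunoblot, the other from Ras-GTP pulled down on Raf1-RBD. Both signals normalised to 1000 nM PMA. EC50s above 10 µM are extrapolated.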

Assay [6] is filed under the species Homo sapiens. The assay can be described thus: Selectivity ratio of EC50 for PKCdelta (unknown origin) expressed in human LNCAP cells harboring GFP-tagged RasGRP1 to EC50 for GFP-tagged RasGRP1 (unknown origin) expressed in human LNCAP cells. The class given is cell-based.

In general, pKi refers to the Ki on a negative log10 scale, so that one unit is a factor of ten. The term pEC50 denotes −log10 of the EC50, conventionally taken in molar units. For the molecule `Cn1cc(/C=C2\CC(CO)(COC(=O)C(C)(C)C)OC2=O)c2ccccc21` (stereo unspecified), the pKi in assay [1] was 7.10. Besides, the inhibition entry in assay [2] is “Active”. Also, the pEC50 is 6.07 in assay [3] and 5.22 in assay [4]. Further, the Ratio EC50 was 9.2 in the assay filed under Homo sapiens [5] and 8.3 in the assay filed under Homo sapiens [6].
